The values below come from ChEMBL document CHEMBL5705901, “Exploiting selective BCL-2 family inhibitors to dissect cell survival dependencies and define improved strategies for cancer therapy” (Sci Transl Med, 2015).

Activity calls are given as the source filed them. The rule behind the calls is not given here.

Data set [1] deals with MOLT-4. Nature of the data set: Induction of apoptosis in human MOLT-4 cells assessed as caspase-3/7 activation at 1 to 667 nM incubated for 4 hrs. Format: functional, cell-based. Conditions: dose 1-667 nM. The essentials: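 Molt-4 cells were incubated with increasing concentrations for 4 h, and caspase-3/7 activation was measured. Values are the mean of triplicate experiments ± SD.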

Data set [2] has as its system MEF. Nature of the data set: Cytotoxicity against BAK knockout MEF cells assessed as reduction in cell viability incubated for 48 hrs by CellTiter-Glo cell vaibility assay. Type of data set: toxicity, cell-based. Particulars: mouse.
In data set [3] the test system is NCI-H1650. Nature of the data set: Synergistic antitumor activity against human NCI-H1650 cells xenografted in SCID-bg mouse assessed as tumor growth delay at 25 mg/kg, po coadministered with docetaxel once daily for 14 days relative to control. Particulars: time 14 day. Type of data set: functional. A digest of the protocol:
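Xenografts dosed with oral inhibitor plus intravenous docetaxel. TGImax = 100(1 − Tv/Cv), from mean treated and control tumor volumes; TGD = 100(T/C − 1), from median times to reach 1 cm3. Group size 5 mice (NCI-H747, A549-FP3, EBC-1, OVCAR-5), 8 (NCI-H358), 10 (NCI-H1650).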

For another data set, the system named is MDA-MB-231. Nature of the data set: Synergistic antitumor activity against LC3 positive human MDA-MB-231 cells xenografted in SCID mouse assessed as maximum tumor growth inhibition at 25 mg/kg, po coadministered with docetaxel once daily for 14 days relative to control. Conditions: MDA-MB-231, 336 h, time 14 day, read-out: TGI. Format: functional. A digest of the protocol: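 MDA-MB-231 LC3 metastatic breast cancer xenograft, 10 mice per group, with a vehicle control. Dosing: oral agent 25 mg/kg daily for 14 days; docetaxel 7.5 mg/kg iv once; combination gives both regimens. Mean tumor volumes tracked. TGImax = 100(1 − Tv/Cv) from mean treated vs control volumes. TGD = 100(T/C − 1) from median times to reach 1 cm3.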

Data set [4] can be described thus: Toxicity in po dosed SCID mouse assessed as body weight loss in presence of docetaxel relative to control. Format: organism-based. Particulars: in vivo.
Data set [5] has as its system NCI-H1650. Nature of the data set: Antitumor activity against human NCI-H1650 cells xenografted in SCID-bg mouse assessed as tumor growth delay at 25 mg/kg, po administered daily for 14 days relative to control. Particulars: time 14 day. Type of data set: functional. The essentials:
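NCI-H1650 NSCLC xenografts, ten mice per group. Arms: vehicle; docetaxel iv once at 7.5 mg/kg; oral agent daily for 14 days at 25 mg/kg; and the two combined. TGImax = 100(1 − Tv/Cv) from mean volumes. TGD = 100(T/C − 1) from median times to reach 1 cm3.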
Background: A xenograft is tissue or cells of one species grown in another, often human tumour cells in immunodeficient mice.

The test system of data set [6] is MOLT-4. Nature of the data set: Antitumor activity against human MOLT-4 cells xenografted in SCID-bg mouse assessed as tumor regression at 25 mg/kg, po administered twice a day for 14 days. Conditions: time 14.0 day. Format: functional, organism-based. A digest of the protocol:
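Mice bearing Molt-4 T-ALL xenografts, dosed alongside a vehicle control group. Each point on the growth curve is the mean volume of 10 tumours, with SD.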

The subject of data set [7] is MEF. Nature of the data set: Cytotoxicity against BAX knockout MEF cells assessed as reduction in cell viability incubated for 48 hrs by CellTiter-Glo cell vaibility assay. Type of data set: toxicity, cell-based. Conditions: mouse. (In general: ATP-based viability assays read luminescence as a measure of living cells.)
A further data set deals with NCI-H661. Nature of the data set: Synergistic antiproliferative activity against human NCI-H661 cells assessed as reduction in cell viability by measuring bliss sum score incubated for 72 hrs in presence of docetaxel by CellTiter-Glo cell vaibility assay. Type of data set: functional.
For a further data set, the system named is SK-OV-3. Nature of the data set: Synergistic antiproliferative activity against human SK-OV-3 cells assessed as reduction in cell viability by measuring bliss sum score incubated for 72 hrs in presence of docetaxel by CellTiter-Glo cell vaibility assay. Type of data set: functional.
The next data set relates to EOL1. Nature of the data set: Antiproliferative activity against human EOL1 assessed as reduction in cell viability incubated for 48 hrs by CellTiter-Glo cell vaibility assay. Conditions: EOL1, 48 h. Type of data set: functional, cell-based. The essentials: (§1)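 Tumour cell lines (SCLC panel and AML panel) exposed to increasing concentrations for 48 hours, then cell viability measured. Cell-killing EC50 taken from the concentration-response.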

The subject of a further data set is OCI-AML-3. Nature of the data set: Antiproliferative activity against human OCI-AML-3 assessed as reduction in cell viability incubated for 48 hrs by CellTiter-Glo cell vaibility assay. Format: functional, cell-based. Conditions: OCI-AML-3, 48 h. The essentials: as §1
A short description of data set [8]: Antiproliferative activity against human OCI-M1 assessed as reduction in cell viability incubated for 48 hrs by CellTiter-Glo cell vaibility assay. Particulars: OCI-M1, 48 h. Format: functional, cell-based. A digest of the protocol: as §1
The subject of the next data set is HCC38. Nature of the data set: Synergistic antiproliferative activity against human HCC38 cells assessed as reduction in cell viability by measuring bliss sum score incubated for 72 hrs in presence of docetaxel by CellTiter-Glo cell vaibility assay. Type of data set: functional.
The next data set concerns BT-549. Nature of the data set: Synergistic antiproliferative activity against human BT-549 cells assessed as reduction in cell viability by measuring bliss sum score incubated for 72 hrs in presence of docetaxel by CellTiter-Glo cell vaibility assay. Type of data set: functional.
The test system of a further data set is MV4-11. Nature of the data set: Antiproliferative activity against human MV4-11 assessed as reduction in cell viability incubated for 48 hrs by CellTiter-Glo cell vaibility assay. Type of data set: functional, cell-based. Conditions: MV4-11, 48 h. The essentials: as §1
Data set [9] can be described thus: Inhibition of granulocyte colony formation in human bone marrow cells at 0.1 to 20 uM incubated for 14 to 16 days by light microscopic analysis. Format: toxicity, cell-based. Particulars: bone marrow cell, dose lower 0.1 µM, time lower 14 day, dose upper 20 µM, time upper 16 day. A digest of the protocol: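 Isolated human bone marrow cells cultured in semisolid medium with increasing inhibitor concentrations; granulocyte (neutrophil) colonies counted by light microscopy after 15–16 days; triplicate means with SD; Student's t test versus solvent control.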

The test system of a further data set is NCI-H345. Nature of the data set: Antiproliferative activity against human NCI-H345 assessed as reduction in cell viability incubated for 48 hrs by CellTiter-Glo cell vaibility assay. Format: functional, cell-based. Conditions: NCI-H345, 48 h. A digest of the protocol: as §1
A further data set relates to NCI-H446. Nature of the data set: Antiproliferative activity against human NCI-H446 assessed as reduction in cell viability incubated for 48 hrs by CellTiter-Glo cell vaibility assay. Conditions: NCI-H446, 48 h. Format: functional, cell-based. The essentials:
as §1

For another data set, the system named is NOMO-1. Nature of the data set: Antiproliferative activity against human NOMO-1 assessed as reduction in cell viability incubated for 48 hrs by CellTiter-Glo cell vaibility assay. Particulars: NOMO-1, 48 h. Type of data set: functional, cell-based. A digest of the protocol: as §1
For another data set, the system named is OVCAR-3. Nature of the data set: Synergistic antiproliferative activity against human OVCAR-3 cells assessed as reduction in cell viability by measuring bliss sum score incubated for 72 hrs in presence of docetaxel by CellTiter-Glo cell vaibility assay. Format: functional.
In the next data set the test system is HCC1569. Nature of the data set: Synergistic antiproliferative activity against human HCC1569 cells assessed as reduction in cell viability by measuring bliss sum score incubated for 72 hrs in presence of docetaxel by CellTiter-Glo cell vaibility assay. Format: functional.
Another data set concerns OCI-AML-5. Nature of the data set: Antiproliferative activity against human OCI-AML5 assessed as reduction in cell viability incubated for 48 hrs by CellTiter-Glo cell vaibility assay. Format: functional, cell-based. Conditions: OCI-AML-5, 48 h. The essentials:
as §1

A further data set has as its system BT-474. Nature of the data set: Induction of apoptosis in human BT-474 cells assessed as accumulation of cells with sub-G0-G1 DNA content at 1 uM incubated for 48 hrs in presence of docetaxel by flow cytometric analysis. Type of data set: functional, cell-based. On the technique in general: Flow cytometry measures light scatter and fluorescence of single cells or particles in a stream.

The subject of another data set is MX1. Nature of the data set: Induction of apoptosis in human MX1 cells assessed as accumulation of cells with sub-G0-G1 DNA content at 1 uM incubated for 48 hrs in presence of docetaxel by flow cytometric analysis. Format: functional, cell-based.

Regarding `Cc1c(-c2ccc(N3CCc4cccc(C(=O)Nc5nc6ccccc6s5)c4C3)nc2C(=O)O)cnn1CC12CC3CC(CC(C3)C1)C2`, the outcome with MOLT-4 [1] and with MOLT-4 [6] was Active. For the same molecule, the Activity result is “Non-Toxic” with MEF [2]; 170% with NCI-H1650 [3]; under 9% in data set [4]; 33% in the data set with NCI-H1650 [5]; “Non-Toxic” in the data set with MEF [7]. In addition, the inhibition in vivo at 25 mg/kg in the data set with MDA-MB-231 was found to be 93%.
As usually defined, the EC50 is the midpoint of the concentration-response curve. Turning to `CN(C)CC#Cc1ccc(OCCCc2sc(N3CCc4cccc(C(=O)Nc5nc6ccccc6s5)c4C3)nc2C(=O)O)c(F)c1` [A-1155463], the Activity_index is recorded as 94 with NCI-H661; 747 in the data set on SK-OV-3; 42 with HCC38; 117 in the data set on BT-549; 683 with OVCAR-3; 185 in the data set on HCC1569. Moreover, the EC50 was 2250 nM with EOL1; over 5000 nM with OCI-AML-3; 230 nM in data set [8]; over 5000 nM in the data set with MV4-11; over 10000 nM with NCI-H345; 200 nM in the data set on NCI-H446. In addition, the 50% effective concentration (EC50) with NOMO-1 and in the data set with OCI-AML-5 was over 5000 nM each time. The Activity result (in data set [9]; in the data set on MEF [2]; in the data set with MEF [7]) was “Non-Toxic” throughout.
Turning to `CC1(C)CCC(c2ccc(Cl)cc2)=C(CN2CCN(c3ccc(C(=O)NS(=O)(=O)c4ccc(N[C@H](CCN5CCOCC5)CSc5ccccc5)c(S(=O)(=O)C(F)(F)F)c4)cc3)CC2)C1` [NAVITOCLAX], the outcome in the data set with BT-474 and in the data set with MX1 was Active. For the same molecule, the EC50 is 11 nM in the data set with EOL1; over 5000 nM with OCI-AML-3; 410 nM in [8]; 40 nM in the data set with MV4-11; 300 nM in the data set on NCI-H345; 850 nM in the data set with NCI-H446. In addition, the concentration giving a half-maximal response (EC50) in the data set on NOMO-1 was over 5000 nM; in the data set on OCI-AML-5 it was 180 nM. Moreover, the Activity entry in [9] is “Toxic”.
